# Bioassay records: PubChem BioAssay, several laboratories
# Most compounds without a hit are left out; they make up all but 9.4% or so of the library.
# T cruzi inh: blocks replication of Trypanosoma cruzi. T. cruzi beta-gal in NIH3T3, luminescence, 90 h. inhibition, % (test concentration not listed). hit rate 1.4% among 300,000;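 active means mean inhibition across valid replicates above about 55%, limit read from the data; inconclusive means mean below that limit but half or more replicates reach it; inactive means mean below it, under half of replicates reach it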;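 further: signal also drops with host cell toxicity which is not excluded here; 0% = plate median of DMSO wells and 100% = zero luminescence signal; higher percent means less beta-gal luminescence so fewer parasites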
#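 System – NIH/3T3 host cells with β-galactosidase reporter T. cruzi · Doses – single 50 nL compound addition per well in DMSO · Reagent – 5000 T. cruzi trypomastigotes/well · Medium – Low-serum DMEM with 2% FBS · Timing – ≥90 h infection period, 3 h prior cell attachment · Evaluation – parasite load inhibition, % · Technique – GalScreen luminescence, 60 min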
# Beta cell apopt: beta cell apoptosis inhibition | INS-1E cytokine-induced death, ATP luminescence, 48 h; percent of positive-control rescue, neutral wells zero | hit rate 0.8% among 300,000 | protection from apoptosis, % (concentration not given with the values);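 active means Every replicate reaches about 75%, or at least half do and their mean reaches it too, limit read from the data; inconclusive means At least half of replicates reach the limit but their mean does not; inactive means Under half of replicates reach the limit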;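 further: 0% = cytokine-treated negative control wells and 100% = positive control rescue; higher means more ATP so stronger rescue from cytokine killing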
# CSC inhib: cancer stem cell inhibition; cancer stem cell-like cells viability, luminescence; hit rate 1.1% among 300,000; inhibition, % at 7.5 µM; AID 2717; in the data active means inhibition above about 75%; inconclusive means no clear call, values can overlap the other calls; tested in HMLE shEcad cells
# Mdm2 MdmX PPI: inhibitors of human Mdm2/MdmX interaction. O15151+Q00987. SaOS-2 split-luciferase Mdm2/MdmX complementation, luminescence. inhibition, % at 8 µM. hit rate 3% among 330,000. AID 485346;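 active means inhibition of at least 50% at 8 µM in the primary screen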
# Lmaj promast: Leishmania major promastigote growth inhibition | Leishmania major promastigotes, resazurin fluorescence viability | inhibition, % at 10 µM | hit rate 9% among 200,000 | AID 1063; in the data active means inhibition above about 50%;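 further: promastigotes grown with compound for 44 hours at 28 °C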
# SKKanGAS inh: SKKanGAS growth inhibition. hit rate 1.3% among 300,000. S. pyogenes SKKanGAS, kanamycin growth, BacTiter-Glo, 6 h. inhibition, % at 7.5 µM;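 active means mean replicate score, as percent of positive control median, at least 50; inconclusive means mean below 50 but one replicate at or above 50; inactive means mean and every replicate below 50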;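 further: strain carries kanamycin resistance gene driven by streptokinase promoter and grows in 40 µg/ml kanamycin; loss of luminescence reflects streptokinase promoter inhibition or plain growth inhibition; 0% = median of DMSO wells and 100% = positive control at its reference dose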
# Mdm2 MdmX conf: human Mdm2/MdmX binding inhibition, confirmed; shares compounds with Mdm2 MdmX PPI; inhibition, % at 8 µM; AID 489028; luminescent assay; hit rate 55% among 10,000; in the data active means inhibition above about 40%
# Full FLuc ctr: inhibits full-length luciferase, flagging false Mdm2/MdmX hits. inhibition, % at 8 µM. SaOS-2 full-length luciferase counterscreen, luminescence. hit rate 77% among 6,200. shares compounds with Mdm2 MdmX PPI;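 active means mean inhibition at 8 µM reaching about 37%, which flags the compound as non-specific, limit read from the data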;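 further: p53-null SaOS-2 cells with luciferase driven by a doxycycline-inducible promoter; compound on cells about two nights before reading with doxycycline added after day one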
# An asterisk follows results filed as active; ? = inconclusive; . = no result shown; ! = repeats disagree.
SMILES,T cruzi inh,Beta cell apopt,CSC inhib,Mdm2 MdmX PPI,Lmaj promast,SKKanGAS inh,Mdm2 MdmX conf,Full FLuc ctr
Clc1cc2cccnc2c2ncccc12,.,87*,121*,77*,.,.,81*,32
Fc1ccc(C2C3=C(Nc4ncnn42)c2ccccc2OC3c2ccncc2)cc1 (stereo not given),9,3,-8,17,18,28,.,.
Cc1c(CN2CCC(C(=O)Nc3cccc(-c4cccc(Cl)c4)c3)CC2)cnn1C,10,7,12,58*,.,-1,10,.
CC1(C)CC(=O)C=C(C(=O)N2CCCC(C(=O)c3cccc(Cl)c3)C2)O1 (stereo not given),19,-2,-16,5,11,2,.,.
COc1ccc(CNC(=S)Nc2ccccc2-c2ccccc2)cc1,17,6,.,-28,24,6,.,.
COc1cccc(/C=N/NC(=O)c2cc(-c3ccccn3)nc3ccccc23)c1O,.,93*,17,76*,.,.,60*,40*
CC(=O)c1ccc(NC(=O)c2cc(CC(C)C)nc3ccccc23)cc1,6,0,-3,58*,.,-2,66*,34
CSc1ncc(Cl)c(C(=O)Nc2nnc(SC)s2)n1,8,2,.,12,-9,-10,.,.
CCN(CC)CCn1c(NS(=O)(=O)c2ccc(Cl)cc2)nc2ccccc21,-4,2,-6,-13,.,5,.,.
O=C(CCl)N(c1ccccc1)C1CCCCC1,65*,107*,-16,94*,89*,-6,100*,52*
O=C(CCCc1c[nH]c2ccccc12)Nc1ccc(S(=O)(=O)Nc2ncccn2)cc1,-15,-1,-17,-17,.,6,.,.
Cc1ccc(NC(=O)Cn2nc(C(=O)O)c3ccccc3c2=O)c([N+](=O)[O-])c1,-3,-7,-5,-9,.,-3,.,.
Cc1ccccc1NS(=O)(=O)c1ccc(C(=O)NN2CCCCC2)cc1,0,-5,3,29,.,-2,.,.
COCCn1c(=O)[nH]c(=O)c2c1nc(-c1ccc(-c3ccc(Cl)cc3[N+](=O)[O-])o1)n2Cc1ccccc1,36,-1,-5,31,25,17,.,.
CCN(C(=O)CCC(=O)N(CC)c1ccccc1)c1ccccc1,2,1,11,0,-1,1,.,.
COc1ccccc1-n1cc([C@@H]2C[C@H]3CN(c4ccccc4)C(=O)[C@]34CCCN24)cn1,53,55,15,77*,2,12,20,.
COc1ccc(C(=O)CCc2ccccc2)cc1,-11,-1,0,-32,.,5,.,.
CN(CC(=O)Nc1ccccc1Cl)C(=O)COC(=O)c1ccc([N+](=O)[O-])s1,.,11,6,11,.,.,.,.
Cc1ccc(-c2csc3nc4c5ccccc5c(NCCCN(C)C)nn4c(=O)c23)cc1,35,7,-7,100*,101*,10,50*,64*
Cc1ccc(Nc2c(-c3ccccn3)nc3cccc(C)n23)cc1,59*,117*,?,87*,101*,102*,91*,21
COc1ccccc1-n1cnc2c(c1=O)c1nc3ccccc3nc1n2-c1ccc(C)cc1,8,1,-2,55*,46,7,73*,65*
C=C(C)COc1ccc(-c2[nH]ncc2-c2ccc(Br)cc2)c(O)c1,3,7,68,60*,1,65*,62*,44*
C=CCn1cc(CN2CCC(C(=O)Nc3cccc(-c4cccc(Cl)c4)c3)CC2)c(C)n1,17,7,28,81*,.,6,13,.
CC1(C)Cc2c(cnn2-c2ccc(F)cc2)C(NC(=O)c2ccco2)C1 (stereo not given),-2,-3,12,1,.,1,.,.
C=CCc1cccc(/C=N/NC(=O)c2ccccc2OC)c1O,62*,94*,-2,66*,98*,32,70*,47*
SMILES,T cruzi inh,Beta cell apopt,CSC inhib,Mdm2 MdmX PPI,Lmaj promast,SKKanGAS inh,Mdm2 MdmX conf,Full FLuc ctr
COc1cccc(/C=C/c2ccc3cccc(O)c3n2)c1OC,41,51,66,70*,.,86*,-95,.
CCC(CC)c1nnc(NC(=O)CN2C(=O)NC3(CCCC3)C2=O)s1,6,-2,.,-2,.,4,.,.
O=C(CNC(=O)c1ccco1)N=Nc1c(O)n(CCc2ccccc2)c2ccccc12,28,17,48,62*,.,9,56*,106*
CCCCN(CC)S(=O)(=O)c1ccc(C(=O)N(CCCN(C)C)c2nc3cc(C)cc(C)c3s2)cc1,67*,43,99*,71*,100*,-2,10,.
Nc1ccc2nc(SCc3cccc(F)c3)sc2c1,1,.,-7,-179,0,7,.,.
Cc1ccccc1CS(=O)(=O)c1nnc([C@H](CC(C)C)NC(=O)OC(C)(C)C)o1,-25,-6,.,75*,-5,-1,79*,1
O=C(/C=C/c1ccco1)NC(=S)Nc1ccc(N2CCCC2)cc1,-11,-2,67,61*,5,5,62*,52*
CCNC(=O)Cc1c(OC)ccc2cc(Br)ccc12,0,8,.,-4,4,1,.,.
COC(=O)[C@@H]1[C@@H](C#N)C2(c3ccccc3-c3ccccc32)N(c2ccc(Cl)cc2)N1C#N,-43,-10,105*,60*,-2,?,50*,33
COc1cc(NC(=O)c2csc(N)n2)cc(C(=O)Nc2cccc(C(F)(F)F)c2)c1,1,19,88*,59*,.,15,57*,60*
O=C1/C(=C/c2ccc(O)cc2)SC(=S)N1CC1CCCO1 (stereo not given),9,-12,28,-7,.,5,.,.
CCCc1ccc(C(=O)CN2C(=O)C(=O)N(C3CCCC3)C2=O)cc1,.,-5,-14,-29,.,.,.,.
O=C(Nc1ccccc1)c1nc[nH]c1C(=O)NCCCCCCNC(=O)c1[nH]cnc1C(=O)Nc1ccccc1,.,21,.,87*,.,.,33,.
C=CCNCC(O)COc1ccc(C(C)=O)cc1OC (stereo not given),2,0,2,13,.,3,.,.
Cc1ccc(S(=O)(=O)N(C)C[C@H]2Oc3c(NC(=O)Nc4cccc5ccccc45)cccc3C(=O)N([C@@H](C)CO)C[C@@H]2C)cc1,.,.,.,60*,.,.,37,47*
CC1(C)Oc2ccc3ccc(=O)oc3c2C[C@H]1O[C@@H]1O[C@H](CO)[C@@H](O)[C@H](O)[C@H]1O,.,-6,-8,-29,.,.,.,.
CC1(C)CC(N=Cc2c(O)n(Cc3ccc4c(c3)OCO4)c(=O)c3ccccc23)CC(C)(C)N1,8,2,-10,93*,101*,2,40,69*
COC(=O)c1cn(C(=O)/C=C/c2ccc(OC)c(OC)c2)c2ccccc12,-13,5,59,92*,26,-11,66*,39*
O=C(CCCSc1nc2ccccc2[nH]1)NCc1ccc(Cl)cc1,10,5,8,-35,12,-10,.,.
Cc1cccc(NC(=O)CSc2nc3c([nH]c4ccccc43)c(=O)n2C)c1,-7,20,32,65*,-3,3,1,.
O=C(Nc1ccc(Cl)cc1)c1nc[nH]c1C(=O)NCCCNC(=O)c1[nH]cnc1C(=O)Nc1ccc(Cl)cc1,.,37,.,97*,.,.,-5,.
COc1ccc(O)c(CN2CCCC(C(=O)Nc3cccc(-n4cccn4)c3)C2)c1 (stereo not given),4,-6,-18,18,.,-1,.,.
